Data: ChEMBL document CHEMBL4130629 (J Med Chem, 2018)

Columns and labels:
MT2 = assay: Cytotoxicity against human MT2 cells assessed as decrease in cell viability after 3 days […]; format: functional; conditions: MT2, 72 h
[1] = Metabolic stability in human liver microsomes assessed as parent compound remaining after 10 mins; format: ADME, microsome; conditions: read-out: Stability
Summary of the method: (§1)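 Compound at 3 μM was incubated with human or rat liver microsomes, and the percentage of parent compound remaining was measured after 10 min.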

[2] = Metabolic stability in rat liver microsomes assessed as parent compound remaining after 10 mins; format: ADME, microsome; conditions: read-out: Stability; summary of the method: as §1
[3] = system: Human immunodeficiency virus 1; assay: Antiviral activity against ENV pseudotyped CCR5-tropic HIV1 […] infected in human HeLa67 cells after 3 days by luciferase reporter gene assay; format: functional, organism-based; conditions: Human immunodeficiency virus 1, HeLa67, 72 h
Summary of the method: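 Single-cycle infection with env-deleted, luciferase-reporter HIV-1 pseudotyped with the JRFL (CCR5) envelope, supplied by transfection; viral titers normalized by luminescence without compound. HeLa 67 cells were infected in the presence of compounds given as 3-fold serial dilutions made from 30 mM DMSO stocks.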

[4] = Half life in human liver microsomes; format: ADME, microsome
[5] = Permeability in human Caco2 cells; format: ADME, cell-based; conditions: Caco-2, read-out: permeability

SMILES | CC50 (MT2) | remaining at 10 min [1] | remaining at 10 min [2] | EC50 [3] | half-life [4] | Papp [5]
COc1cnc(-n2nccc2N)c2[nH]cc(C(=O)C(=O)N3CCN(C(=O)c4ccccc4)[C@H](C)C3)c12 | > 300000 nM | 68% | 85% | 0.07 nM |  | 
COc1cnc(-c2cnc(N)cn2)c2[nH]cc(C(=O)C(=O)N3CCN(C(=O)c4ccccc4)CC3)c12 | 20000 nM |  |  | 0.04 nM | 68 min | 3.3 ×10⁻⁶ cm/s
COc1cnc(-n2ccc(-c3cccc(-c4nn[nH]n4)c3)n2)c2[nH]cc(C(=O)C(=O)N3CCN(C(=O)c4ccccc4)CC3)c12 | 128000 nM |  |  | 0.02 nM |  | 
COc1cnc(-c2ccsc2)c2[nH]cc(C(=O)C(=O)N3CCN(C(=O)c4ccccc4)CC3)c12 | 43000 nM |  |  | 0.13 nM | 13 min | 3.9 ×10⁻⁶ cm/s
COc1cnc(-n2ccc(CN(C)C)n2)c2[nH]cc(C(=O)C(=O)N3CCN(C(=O)c4ccccc4)[C@H](C)C3)c12 | > 300000 nM |  |  | 19.8 nM |  | 
COc1cnc(-c2cc[nH]n2)c2[nH]cc(C(=O)C(=O)N3CCN(C(=O)c4ccccc4)CC3)c12 | 3000 nM |  |  | 0.26 nM | 47 min | < 1 ×10⁻⁶ cm/s
COc1cnc(-c2cncs2)c2[nH]cc(C(=O)C(=O)N3CCN(C(=O)c4ccccc4)CC3)c12 | 297000 to 300000 nM |  |  | 0.03 nM | 19 min | 1.5 ×10⁻⁶ cm/s
COc1cnc(-c2ccnnc2)c2[nH]cc(C(=O)C(=O)N3CCN(C(=O)c4ccccc4)CC3)c12 | 14000 nM |  |  | 0.19 nM | 48 min | < 1.5 ×10⁻⁶ cm/s
CCCS(=O)(=O)c1ncn(-c2ncc(OC)c3c(C(=O)C(=O)N4CCN(C(=O)c5ccccc5)CC4)c[nH]c23)n1 | 207000 nM |  |  | 0.78 nM |  | 
COc1cnc(-c2cscn2)c2[nH]cc(C(=O)C(=O)N3CCN(C(=O)c4ccccc4)CC3)c12 |  |  |  | 0.11 nM | 39 min | 21.7 ×10⁻⁶ cm/s
COc1cnc(-c2cnccn2)c2[nH]cc(C(=O)C(=O)N3CCN(C(=O)c4ccccc4)CC3)c12 | 3460 nM |  |  | 0.04 nM | 19 min | 17 ×10⁻⁶ cm/s
COc1cnc(-c2cccc(C)n2)c2[nH]cc(C(=O)C(=O)N3CCN(C(=O)c4ccccc4)CC3)c12 | 30000 nM |  |  | 0.59 nM | 12 min | 13.4 ×10⁻⁶ cm/s
COc1cnc(-c2cnc(N)s2)c2[nH]cc(C(=O)C(=O)N3CCN(C(=O)c4ccccc4)CC3)c12 | > 250000 nM |  |  | 0.06 nM | 26 min | 
COc1cnc(-n2cnc(C(=O)N(C)C)n2)c2[nH]cc(C(=O)C(=O)N3CCN(C(=O)c4ccccc4)CC3)c12 | > 300000 nM |  |  | 0.1 nM |  | 
CCc1ncc(-c2ncc(OC)c3c(C(=O)C(=O)N4CCN(C(=O)c5ccccc5)CC4)c[nH]c23)s1 | 120000 nM |  |  | 0.03 nM | 7 min | 14.1 ×10⁻⁶ cm/s
COc1cnc(-c2cccc(N)n2)c2[nH]cc(C(=O)C(=O)N3CCN(C(=O)c4ccccc4)CC3)c12 | 122000 nM |  |  | 0.09 nM | 13 min | 6.6 ×10⁻⁶ cm/s
COc1cnc(-c2cccnn2)c2[nH]cc(C(=O)C(=O)N3CCN(C(=O)c4ccccc4)CC3)c12 | > 300000 nM |  |  | 0.17 nM | 29 min | 2.4 ×10⁻⁶ cm/s
COc1cnc(-c2cn(C)c(=O)cn2)c2[nH]cc(C(=O)C(=O)N3CCN(C(=O)c4ccccc4)CC3)c12 | > 150000 nM |  |  | 0.26 nM |  | 
COc1cnc(-c2ncco2)c2[nH]cc(C(=O)C(=O)N3CCN(C(=O)c4ccccc4)CC3)c12 | 15000 nM |  |  | 0.37 nM | 37 min | 7.2 ×10⁻⁶ cm/s
COc1cnc(-c2ccco2)c2[nH]cc(C(=O)C(=O)N3CCN(C(=O)c4ccccc4)CC3)c12 | 281000 to 300000 nM |  |  | 0.02 nM | 19 min | 8.6 ×10⁻⁶ cm/s
COc1cnc(-c2cnc(O)cn2)c2[nH]cc(C(=O)C(=O)N3CCN(C(=O)c4ccccc4)CC3)c12 | > 300000 nM |  |  | 0.04 nM | > 100 min | < 1.5 ×10⁻⁶ cm/s
COc1cnc(-n2cnc(N3CCN(C)CC3)n2)c2[nH]cc(C(=O)C(=O)N3CCN(C(=O)c4ccccc4)CC3)c12 | > 300000 nM |  |  | 0.14 nM |  | 

SMILES | CC50 (MT2) | remaining at 10 min [1] | remaining at 10 min [2] | EC50 [3] | half-life [4] | Papp [5]
COc1cnc(-c2ncccn2)c2[nH]cc(C(=O)C(=O)N3CCN(C(=O)c4ccccc4)CC3)c12 | > 300000 nM |  |  | 1.28 nM | 32 min | 10.6 ×10⁻⁶ cm/s
COc1cnc(-c2ccncc2)c2[nH]cc(C(=O)C(=O)N3CCN(C(=O)c4ccccc4)CC3)c12 | 6000 nM |  |  | 0.33 nM |  | 
CNC(=O)c1ncn(-c2ncc(OC)c3c(C(=O)C(=O)N4CCN(C(=O)c5ccccc5)CC4)c[nH]c23)n1 | > 300000 nM |  |  | 0.1 nM |  | 
COc1cnc(-c2cncc(N)n2)c2[nH]cc(C(=O)C(=O)N3CCN(C(=O)c4ccccc4)CC3)c12 | 14000 nM |  |  | 0.06 nM | 21 min | 1.5 to 2.2 ×10⁻⁶ cm/s
COc1cnc(-n2cnc(C)n2)c2[nH]cc(C(=O)C(=O)N3CCN(C(=O)c4ccccc4)[C@@H](C)C3)c12 | > 300000 nM |  | 95% | 0.52 nM |  | 
COc1cnc(-c2nccs2)c2[nH]cc(C(=O)C(=O)N3CCN(C(=O)c4ccccc4)CC3)c12 | > 150000 nM |  |  | 0.02 nM | 17 min | < 1.5 ×10⁻⁶ cm/s
COc1cnc(-n2cc(C)cn2)c2[nH]cc(C(=O)C(=O)N3CCN(C(=O)c4ccccc4)CC3)c12 | 243000 nM |  |  |  |  | 
COc1cnc(-n2ccc(N)n2)c2[nH]cc(C(=O)C(=O)N3CCN(C(=O)c4ccccc4)[C@H](C)C3)c12 | > 300000 nM | 92% | 91% | 0.16 nM |  | 
COc1cnc(-n2ccc(-c3ccc(-c4nn[nH]n4)cc3)n2)c2[nH]cc(C(=O)C(=O)N3CCN(C(=O)c4ccccc4)CC3)c12 | > 300000 nM |  |  | 0.03 nM |  | 
CNc1cnc(-c2ncc(OC)c3c(C(=O)C(=O)N4CCN(C(=O)c5ccccc5)CC4)c[nH]c23)cn1 | > 95000 nM |  |  | 0.02 nM | 21 min | 
COc1cnc(-c2cnccn2)c2[nH]cc(C(=O)C(=O)N3CCN(C(=O)c4ccccn4)[C@@H](C)C3)c12 | 267000 to 300000 nM |  |  | 1.04 nM |  | 
COc1cnc(-c2ccncn2)c2[nH]cc(C(=O)C(=O)N3CCN(C(=O)c4ccccc4)CC3)c12 | 285000 to 300000 nM |  |  | 0.11 nM | 15 min | 37.8 ×10⁻⁶ cm/s
CCCSc1ncn(-c2ncc(OC)c3c(C(=O)C(=O)N4CCN(C(=O)c5ccccc5)CC4)c[nH]c23)n1 | 7000 nM |  |  | 0.015 nM |  | 
CCOc1ncc(-c2ncc(OC)c3c(C(=O)C(=O)N4CCN(C(=O)c5ccccc5)CC4)c[nH]c23)s1 | > 300000 nM |  |  | 0.1 nM | 17 min | 
COc1cccc(-c2ncc(OC)c3c(C(=O)C(=O)N4CCN(C(=O)c5ccccc5)CC4)c[nH]c23)n1 | 64000 nM |  |  | 0.91 nM | 8 min | 
COc1cnc(-c2cccnc2)c2[nH]cc(C(=O)C(=O)N3CCN(C(=O)c4ccccc4)CC3)c12 | 10000 nM |  |  | 0.09 nM | 41 min | < 1.5 ×10⁻⁶ cm/s
COc1cnc(-c2ccoc2)c2[nH]cc(C(=O)C(=O)N3CCN(C(=O)c4ccccc4)CC3)c12 | 146000 nM |  |  | 0.11 nM | 29 min | 4.6 ×10⁻⁶ cm/s
COc1cnc(-c2ccccn2)c2[nH]cc(C(=O)C(=O)N3CCN(C(=O)c4ccccc4)CC3)c12 | 4000 nM |  |  | 0.13 nM | 15 min | 13.4 ×10⁻⁶ cm/s
COc1cnc(-n2cnc(C(=O)N3CCN(C)CC3)n2)c2[nH]cc(C(=O)C(=O)N3CCN(C(=O)c4ccccc4)CC3)c12 | > 150000 nM |  |  | 6.54 nM |  | 
COc1cnc(-c2cccs2)c2[nH]cc(C(=O)C(=O)N3CCN(C(=O)c4ccccc4)CC3)c12 | 36000 nM |  |  | 0.12 nM | 18 min | 6.6 ×10⁻⁶ cm/s
COc1ncn(-c2ncc(OC)c3c(C(=O)C(=O)N4CCN(C(=O)c5ccccc5)CC4)c[nH]c23)n1 | 285000 nM |  |  | 0.13 nM |  | 
